Data reported in the RNAGym collection of RNA variant scans (doi:10.1126/science.aae0568).
Fewer inactive variants are shown than the library holds.

B1: tRNA (parent)
chain: GUUCCGUUGGCGUAAUGGUAACGCGUCUCCCUCCUAAGGAGAAGACUGCGGGUUCGAGUCCCGUACGGAACG

Variants of: B1
Assay: yeast fitness relative to wild type (ratio to wild type); higher = fitter; tRNA-Arg(CCU), competitive growth, 37 C, YPD
Method in brief: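 Gene amplicons from the start population and from each of six end populations were read by 100-nucleotide paired-end sequencing. Those end populations came from pooled Saccharomyces cerevisiae strains carrying tRNA-Arg(CCU) gene variants at the native locus, competed in YPD at 37°C for 24 hours. Fitness relative to wild type was worked out from changes in genotype frequencies. Genotypes needed ≥ 100 starting reads, and estimates < 0.5 were set to 0.5.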

Variant | yeast fitness
A14U A15G C34G C61U | ≤ 0.5
A14U G18A A40G C62A | ≤ 0.5
A14G U32C | 0.931
A14G U47A A69C | ≤ 0.5
A14U G23C | 0.508
A14U G23A | ≤ 0.5
A14U U26G A37C | ≤ 0.5
A14U C27U C29G C31U | ≤ 0.5
A14U C30G C62G | 0.573
A14U C24G C31A A40G G44C | ≤ 0.5
A14U G18C U35G C49A G68A | 0.59
A14U U26A A42G U59G C60U | ≤ 0.5
A14U C29G C34G | ≤ 0.5
A14U U16A C27G A40U C49G A65U | ≤ 0.5
A14U A15G U53G | ≤ 0.5
A14U C30A C55A C62A | 0.578
A14U C24U C33A G44C U47C | 0.534
A14U A42U A65G A69C | ≤ 0.5
A14G U35A A42U C46G G56A | 0.524
A14U C27A C62G | 0.667
A14U G23A U64A C66A | ≤ 0.5
A14U A45G U53C A65U | ≤ 0.5
A14U U16G U19A | ≤ 0.5
A14U C34A G48A U59C | 0.541

Variant | yeast fitness
A14U U26G | 0.675
A14U U26C | 0.698
A14U U16C A42U | ≤ 0.5
A14U C24G G58A | 0.561
A14U C30G G51C | ≤ 0.5
A14U C31U C34A U64A | ≤ 0.5
A14U C30U C46U G52C A69U | ≤ 0.5
A14U G38C C62A G67C | ≤ 0.5
A14U G56A G67A | ≤ 0.5
A14U A43G C49U | ≤ 0.5
A14U G23U G67C | ≤ 0.5
A14U A20U C66U G67A | ≤ 0.5
A14U A21G G39C A45G G50U U53C | ≤ 0.5
A14U G25A C27U C55G | ≤ 0.5
A14U G38A | 0.573
A14U A15C C24A U26A G50C | 0.544
A14U G58A | 0.629
A14U A15C G25C | ≤ 0.5
A14U C29G C55G A69G A70G | ≤ 0.5
A14U A21U A69C | 0.566
A14U C24G A57C A65G | ≤ 0.5
A14U A37C C46U G51C C66G | 0.529
A14U A20U G63A | ≤ 0.5
A14U A37U C66U | ≤ 0.5

Variant | yeast fitness
A14U C30U U53A | ≤ 0.5
A14U G52C C66U | ≤ 0.5
A14U A21G G39C A45G U53C C62U | ≤ 0.5
A14U U16A C22U C24A | ≤ 0.5
A14U G18A A21U A42G G68A | ≤ 0.5
A14U A20G A69C | ≤ 0.5
A14U G18C U35G C49A C60G G68A | ≤ 0.5
A14U C27U C33U G51A G67A | ≤ 0.5
A14U C22U G25A C55G C60U G68C | ≤ 0.5
A14U G63C | ≤ 0.5
A14U G63A | ≤ 0.5
A14U A20G C30G A42C A70G | ≤ 0.5
A14U G23A C29G C46A C55G G67A | ≤ 0.5
A14U G52A G63C G67C A69U | ≤ 0.5
A14U A36U G41A C49G | ≤ 0.5
A14U A42U A57U A70U | ≤ 0.5
A14U A37G | 0.6
A14U A37C | 0.627
A14U A15U C27A C29G G44C C66A A70G | ≤ 0.5
A14U C29G G51A C66G | ≤ 0.5
A14U C30U C46U G52C | ≤ 0.5
A14G U47C G68A | ≤ 0.5
A14U A20G | 0.749
A14U A20U | 0.588

Variant | yeast fitness
A14U C33A A69G | 0.742
A14U A21C A36C C49A A65G C66G | 0.567
A14U C62U | 0.616
A14U C29G G67A | 0.542
A14U C49U G52A | ≤ 0.5
A14U G17A C22U G63C | ≤ 0.5
A14U A45C | 0.653
A14U A45U | 0.572
A14U C30A G41A G56C | ≤ 0.5
A14U C24G G41A G44A | ≤ 0.5
A14U C24G G41A G44A U53A C66U G68C | ≤ 0.5
A14U C31A C61A | ≤ 0.5
A14U C27G A36G C46A U59A | 0.52
A14U U26G C55G | ≤ 0.5
A14U G18C G39C C49G | ≤ 0.5
A14U C49U U54C | ≤ 0.5
A14U A37C C62A C66A | 0.574
A14U G17A G23A | ≤ 0.5
A14G U35C C62G A65G | 0.635
A14U C29U A37U G41A | ≤ 0.5
A14U C30U U32C U64G | ≤ 0.5
A14G U35G A40G A57G | ≤ 0.5
A14U A45U U47A | ≤ 0.5
A14U C30U A42G C66G | ≤ 0.5

Variant | yeast fitness
A14U A45U A69C | 0.539
A14U A15G A45C G50A C62U | 0.526
A14U G17A A43U | ≤ 0.5
A14U C24G C27U U54G | ≤ 0.5
A14U C24G U26C U28C A45U C49A | ≤ 0.5
A14U A40C A57C | ≤ 0.5
A14U C30A C66U A70G | 0.64
A14U C30U A37G A70G | ≤ 0.5
A14U G52A G56A | ≤ 0.5
A14U C55A C62U C66U | 0.553
A14U C34G C61A | ≤ 0.5
A14U C22A A43G G52C | ≤ 0.5
A14U A40U A42U G51A | 0.62
A14U A15C C31A | ≤ 0.5
A14U U19A C60G A70G | 0.531
A14G U35A | 0.561
A14G U35C | 0.635
A14U G44C | 0.673
A14U G44A | 0.582
A14U C31A C60A | 0.514
A14G U32C A42G U59C | ≤ 0.5
A14U C24U C33A G44C U47C C60G | ≤ 0.5
A14G U32C A42C A57U C61G | ≤ 0.5
A14U C49U C55U | ≤ 0.5

Variant | yeast fitness
A14U U26C C49A | ≤ 0.5
A14U A57C | ≤ 0.5
A14U A57U | ≤ 0.5
A14U C22G A43U A57C G63C C66U | ≤ 0.5
A14U U26C A42U C49U | 0.536
A14U U26A A45U U53C | 0.597
A14U U19A A36C G63A | 0.586
A14U C30U A42C | ≤ 0.5
A14U C30U A42G | ≤ 0.5
A14U C31G C61G A69G | ≤ 0.5
A14U G50U | 0.601
A14U A21C C22U C33G A57U C60G G68C | ≤ 0.5
A14U U16A C33G A45C A69U | ≤ 0.5
A14U G50C A57G | ≤ 0.5
A14U A37U U59A | ≤ 0.5
A14U C22U A36U | 0.571
A14U G17A U59C C61U | 0.653
A14U G23A C27A G58C C61U | ≤ 0.5
A14U A42U C61U C66U | ≤ 0.5
A14U A15C G39C | 0.546
A14U A20C C31G C66A | ≤ 0.5
A14U G18A U35A C46G A69U | 0.591
A14U A40C C66A | ≤ 0.5
A14U C30U U59A | ≤ 0.5

Variant | yeast fitness
A14U U16A | 0.667
A14U A20C U28C C46U G58A | 0.678
A14U C24A C30U A37G | ≤ 0.5
A14U A37G G44C A45C G50A C55G C66A | 0.539
A14U U16A U26G C29G | ≤ 0.5
A14U C60G | ≤ 0.5
A14U C60A | ≤ 0.5
A14U A43C C46U | ≤ 0.5
A14U C22A A43G G68C | ≤ 0.5
A14U A20C C31U A37G | ≤ 0.5
A14U G25C A45G A69U | ≤ 0.5
A14U A69C | 0.635
A14U A69G | 0.608
A14U C24G C31A A40G G44C C55U A69U | ≤ 0.5
A14U A15G A43C G52A G56A C62G A65G | 0.607
A14U G17A C22U C33G | 0.567
A14U G18C A36G | ≤ 0.5
A14U C34G A37C | ≤ 0.5
A14U A43G C55G | ≤ 0.5
A14U C22U A40U G44C A57C | 0.635
A14U G23A A40U G48C C55U C61G | ≤ 0.5
A14U C29U C55U | ≤ 0.5
A14U C24G A42C | 0.531
